Measured values reported in ChEMBL document CHEMBL4680189, “Immunosuppressive properties of amino acid and peptide derivatives of mycophenolic acid” (Eur J Med Chem, 2020).
Calls of active or inactive are those of the source. The rule behind the calls is not given here. Where a SMILES comes first, the peptide text is derived from it. [ ]: non-standard residue; d: D form. The star is where a group is joined. Mycophenolyl = COc1c(C)c2c(c(O)c1C/C=C(\C)CCC(=O)*)C(=O)OC2; Arg(NO2) = N=C(NCCC[C@H](N)C(=O)O)N[N+](=O)[O-]; βAla = NCCC(=O)O

What was measured:
[1] = Immunosuppression-mediated cytotoxicity against anti-CD3/anti-CD28-stimulated human PBMC cells assessed as reduction in cell viability incubated for 72 hrs by MTT assay; assay type: cell-based
Procedure, shortened: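 PBMC from buffy coats of healthy donors, isolated on a Ficoll gradient with erythrocyte lysis. Plated at 50×10^3 cells/well with anti-CD3/anti-CD28, serial compound dilutions, in triplicate. Incubated 72 h, 37 °C, 5% CO2. MTT added for 3 h, formazan dissolved in acidified isopropanol (0.4 N HCl), A570 read. Three donors averaged; IC50 from curve fit.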

Jurkat [2] = test: Immunosuppression-mediated cytotoxicity against human Jurkat T cells assessed as reduction in cell viability at 1 mg/ml incubated for 48 hrs by MTT assay relative to control; assay type: cell-based
Procedure, shortened: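 Jurkat cells (RPMI-1640, 10% FBS) plated at 50×10^3 cells/well and exposed to 1 mg/mL compound (1 mg in 20 μL DMSO, made up to 1 mL with medium). 48 h at 37 °C, 5% CO2, in triplicate. MTT (5 mg/mL stock) for 3 h, acidified isopropanol, A570. Viability calculated at that concentration.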

Jurkat [3] = test: Immunosuppression-mediated antiproliferative activity against human Jurkat T cells assessed as inhibition of cell growth incubated for 48 hrs by VPD450 staining based flow cytometry; assay type: functional
Procedure, shortened: (§1)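 Cells stained with VPD450 (2 μL of 1 mM dye per 10-30×10^6 cells in 1 mL PBS, 15 min, 37 °C), washed. PBMC: 50×10^3 cells/well with anti-CD3/anti-CD28, serial compound dilutions, 72 h. Jurkat: 50×10^3 cells/well, 48 h. 37 °C, 5% CO2, triplicate. Dye dilution by flow cytometry; EC50 from curve fit.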

[4] = Immunosuppression-mediated antiproliferative activity against anti-CD3/anti-CD28-stimulated human PBMC cells assessed as inhibition of cell growth incubated for 72 hrs by VPD450 staining based flow cytometry; assay type: functional; procedure, shortened: as §1
[5] = Selectivity index, ratio of IC50 for cytotoxicity against human PBMC by MTT assay to EC50 for antiproliferative activity against human PBMC by VPD450 staining based flow cytometry
Procedure, shortened: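 Ratio of the MTT cytotoxicity IC50 (72 h, stimulated PBMC) to the VPD450 antiproliferative EC50 (72 h, stimulated PBMC), both from fitted concentration-response curves.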

PBMC = test: Immunosuppression-mediated antiproliferative activity against anti-CD3/anti-CD28-stimulated human PBMC cells assessed as inhibition of cell growth incubated for 72 hrs in presence of GMP by VPD450 staining based flow cytometry; assay type: functional
Procedure, shortened: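 VPD450-stained PBMC, 50×10^3 cells/well, anti-CD3/anti-CD28 stimulation, serial compound dilutions plus GMP at 50 μM in the well. Incubated 72 h at 37 °C, 5% CO2, in triplicate. Proliferation read by flow cytometry as dye dilution and expressed relative to controls.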

Jurkat [6] = test: Immunosuppression-mediated cytotoxicity against human Jurkat T cells assessed as reduction in cell viability incubated for 48 hrs by MTT assay; assay type: cell-based
Procedure, shortened: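 Jurkat cells in RPMI-1640 with 10% FBS and P/S, 50×10^3 cells/well, exposed in triplicate to serial dilutions from 1 mg/mL (DMSO/medium) for 48 h at 37 °C, 5% CO2. MTT (5 mg/ml) then added for 3 h. Formazan dissolved in 0.4 N HCl–isopropanol, absorbance read at 570 nm. IC50 from curve fitting; viability at 1 mg/mL used where IC50 could not be reached.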

[7] = Selectivity index, ratio of IC50 for cytotoxicity against human Jurkat T cells by MTT assay to EC50 for antiproliferative activity against human Jurkat T cells by VPD450 staining based flow cytometry
Procedure, shortened: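 Jurkat IC50 from the 48 h MTT assay (50×10^3 cells/well, triplicate) divided by Jurkat EC50. […] Cells treated 48 h with serial dilutions, then dye dilution read by flow cytometry and fitted.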

Jurkat [8] = test: Immunosuppression-mediated antiproliferative activity against human Jurkat T cells assessed as inhibition of cell growth at 1 mg/ml incubated for 48 hrs by VPD450 staining based flow cytometry relative to control; assay type: functional; parameters: scale not given: the % may be the effect or the level left
Procedure, shortened: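 Jurkat cells stained with VPD450 (2 μL of 1 mM dye per 10-30×10^6 cells, 15 min, 37 °C) and plated at 50×10^3 cells/well. Compound added at the top concentration, 1 mg/mL (1 mg dissolved in 20 μL DMSO, made up to 1 mL with medium). 48 h at 37 °C, 5% CO2, in triplicate. Read by flow cytometry; […].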

For `COC(=O)[C@@H](NC(=O)[C@H](CCCCNC(=O)[C@H](C)N)NC(=O)[C@@H]1CCCN1C(=O)[C@H](CCCNC(=N)N[N+](=O)[O-])NC(=O)CC/C(C)=C/Cc1c(O)c2c(c(C)c1OC)COC2=O)[C@@H](C)O` (Mycophenolyl-[Arg(NO2)]PK(Ala)T-OMe), the IC50 [1] was 750 µM, the Activity (Jurkat [2]) was 53.9% and the EC50 (Jurkat [3]) was 839 µM. The EC50 [4] was 168 µM, the “Ratio IC50/EC50” value [5] was 4.5 and the Activity (PBMC) was “inactive”.
For `CC[C@H](C)[C@H](N)C(=O)NCCCC[C@H](NC(=O)[C@@H](NC(=O)CC/C(C)=C/Cc1c(O)c2c(c(C)c1OC)COC2=O)[C@@H](C)O)C(=O)N1CCC[C@H]1C(=O)N[C@@H](CCCNC(=N)N[N+](=O)[O-])C(=O)OC` (Mycophenolyl-TK(Ile)P[Arg(NO2)]-OMe), the IC50 (Jurkat [6]) was 809 µM, the IC50 [1] was 461 µM and the EC50 (Jurkat [3]) was 924 µM. For the same molecule, the EC50 [4] was 357 µM, the “Ratio IC50/EC50” value [7] was 0.9 and the “Ratio IC50/EC50” value [5] was 1.3.
For `COC(=O)[C@H](CCCNC(=N)N[N+](=O)[O-])NC(=O)[C@@H]1CCCN1C(=O)[C@H](CCCCNC(=O)CCN)NC(=O)[C@@H](NC(=O)CC/C(C)=C/Cc1c(O)c2c(c(C)c1OC)COC2=O)[C@@H](C)O` (Mycophenolyl-TK(βAla)P[Arg(NO2)]-OMe), the IC50 (Jurkat [6]) was 1020 µM, the IC50 [1] was 526 µM and the EC50 (Jurkat [3]) was 941 µM. The EC50 [4] was 211 µM, the “Ratio IC50/EC50” value [7] was 1.1 and the “Ratio IC50/EC50” value [5] was 2.5. The Activity (PBMC) was “inactive”.
Molecule `COC(=O)[C@H](CCCNC(=N)N[N+](=O)[O-])NC(=O)CC/C(C)=C/Cc1c(O)c2c(c(C)c1OC)COC2=O` has an IC50 (Jurkat [6]) of 347 µM, an IC50 [1] of 14 µM and an EC50 (Jurkat [3]) of 22.3 µM. The EC50 [4] was 77 µM, the “Ratio IC50/EC50” value [7] was 16 and the “Ratio IC50/EC50” value [5] was 0.2. The Activity (PBMC) was “inactive”.
`COC(=O)C[C@H](NC(=O)CC/C(C)=C/Cc1c(O)c2c(c(C)c1OC)COC2=O)C(=O)OC` showed an IC50 (Jurkat [6]) of 20 µM, an IC50 [1] of 18 µM and an EC50 (Jurkat [3]) of 16.7 µM. For the same molecule, the EC50 [4] was 8 µM, the “Ratio IC50/EC50” value [7] was 1.2 and the “Ratio IC50/EC50” value [5] was 2.2. For the same molecule, the Activity (PBMC) was “inactive”.
With `COC(=O)[C@@H](NC(=O)[C@H](CCCCNC(=O)[C@@H](N)CC(C)C)NC(=O)[C@@H]1CCCN1C(=O)[C@H](CCCNC(=N)N[N+](=O)[O-])NC(=O)CC/C(C)=C/Cc1c(O)c2c(c(C)c1OC)COC2=O)[C@@H](C)O` (Mycophenolyl-[Arg(NO2)]PK(Leu)T-OMe) the IC50 [1] was 519 µM, the Activity (Jurkat [2]) was 61.34% and the EC50 [4] was 161 µM. For the same molecule, the Activity (Jurkat [8]) was 63.04% and the “Ratio IC50/EC50” value [5] was 3.2.
With `COC(=O)[C@@H](NC(=O)[C@H](CCCCNC(=O)CCN)NC(=O)[C@@H]1CCCN1C(=O)[C@H](CCCNC(=N)N[N+](=O)[O-])NC(=O)CC/C(C)=C/Cc1c(O)c2c(c(C)c1OC)COC2=O)[C@@H](C)O` (Mycophenolyl-[Arg(NO2)]PK(βAla)T-OMe) the IC50 (Jurkat [6]) was 786 µM, the IC50 [1] was 588 µM and the EC50 [4] was 154 µM. For the same molecule, the Activity (Jurkat [8]) was 75.89% and the “Ratio IC50/EC50” value [5] was 3.8.
In the case of `COC(=O)C(NC(=O)CC/C(C)=C/Cc1c(O)c2c(c(C)c1OC)COC2=O)C(=O)OC`, the IC50 (Jurkat [6]) is reported as 101 µM, the IC50 [1] is reported as 3.5 µM and the EC50 (Jurkat [3]) is reported as 65 µM. For the same molecule, the EC50 [4] was 11 µM, the “Ratio IC50/EC50” value [7] was 1.6 and the “Ratio IC50/EC50” value [5] was 0.3. For the same molecule, the Activity (PBMC) was “inactive”.
`COc1c(C)c2c(c(O)c1C/C=C(\C)CCC(=O)N[C@H](CCCNC(=N)N[N+](=O)[O-])C(=O)O)C(=O)OC2` gave an IC50 [1] of 422 µM, an Activity (Jurkat [2]) of 75.14% and an EC50 (Jurkat [3]) of 1040 µM. For the same molecule, the EC50 [4] was 588 µM, the “Ratio IC50/EC50” value [5] was 0.7 and the Activity (PBMC) was “inactive”.
With `COC(=O)[C@H](NC(=O)CC/C(C)=C/Cc1c(O)c2c(c(C)c1OC)COC2=O)[C@H](C)O` the IC50 (Jurkat [6]) was 115 µM, the IC50 [1] was 69 µM and the EC50 (Jurkat [3]) was 14 µM. The EC50 [4] was 9 µM, the “Ratio IC50/EC50” value [7] was 8.3 and the “Ratio IC50/EC50” value [5] was 7.3. For the same molecule, the Activity (PBMC) was “inactive”.
